Bioassay records from PubChem.
NOD2 RIPK2 PPI – inhibitors of human NOD2-RIPK2 interaction; O43353; CHO BLA complementation NOD2-RIPK2, CCF4 ratio; inhibition, % at 4.98 µM; actives 0.38% (n = 360,000); AID 624267; in the data active = inhibition above about 21%
TLR9-MyD88 inh – TLR9-MyD88 interaction inhibition; inhibition, % at 4.98 µM; Q9NR96+Q99836; CHO BLA complementation TLR9-MyD88, CCF4 FRET ratio; actives 0.21% (n = 340,000); AID 504734;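 active = inhibition above the mean over all tested compounds plus 3 SD, cut at about 21% in these data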
TLR4 MyD88 comp – TLR4-MyD88 interaction inhibition in cells; O00206+Q99836; HeLa CL3-4 TLR4/MyD88 BLA complementation, FRET ratio; inhibition, % at 8.4 µM; actives 0.18% (n = 200,000); AID 861; in the data active = inhibition above about 25%
beta cell repl – inducers of beta-cell replication in MIN6 cells; MIN6 cells proliferation, ATPlite luminescence, 48 h; cells starved in 0.2% serum; 100% = growth in 10% serum; proliferation, % at 10 µM; actives 0.29% (n = 330,000);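 active = compounds whose signal lies at least 3.5 SD above the mean of all wells on their plate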
MC4R antag cAMP – human MC4R antagonism in cAMP assay; P32245; MC4R-expressing cells, MTII-stimulated cAMP, LANCE TR-FRET; inhibition, % at 6.5 µM; actives 0.48% (n = 360,000);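 active = inhibition above its plate's cutoff, the mean of tested wells on that plate plus 3 SD, cut at about 29% in these data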
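Material: human MC4R-expressing U2OS cells. Probe or stimulus: Melanotan II challenge. Dosing: 6.5 µM single dose. Times: 30-min compound, 1-h challenge, 1-h detection, room temperature. Technique: TR-FRET with Eu-cAMP and labeled anti-cAMP, 671 nm. Replication: singlicate.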
MC4R ag barr – activates human MC4R beta-arrestin recruitment; P32245; U2OS MC4R beta-arrestin complementation, luminescence; percent of melanotan II response, DMSO zero; activation, % at 8.9 µM; actives 0.98% (n = 360,000); AID 540308;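 active = activation above a per-plate cutoff, the mean activation of sample wells on that plate plus 3 SD, cut at about 8% in these data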
TLR9-MyD88 conf – TLR9-MyD88 interaction inhibition, confirmation; actives 51% (n = 680); inhibition, % at 4.98 µM; CHO TLR9/MyD88 BLA complementation, CCF4 FRET ratio; shares compounds with TLR9-MyD88 inh;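 active = mean inhibition across three repeats above about 21% taken from the earlier screen, limit read from the data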;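 also: blue over green emission ratio reports constitutive TLR9 MyD88 association via BLA complementation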
BLA counter-1 – beta-lactamase reporter inhibition, counter-screen artifact. AID 540251. CHO-BLA cells, CCF4 FRET ratio, BLA reporter. actives 7% (n = 680). inhibition, % at 4.98 µM. shares compounds with TLR9-MyD88 inh;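 active = mean inhibition above a 50% cutoff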;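 also: counterscreen of TLR9-MyD88 hits on CMV-driven BLA in CHO-K1 cells; higher means less blue over green ratio so more BLA blockade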
TLR9 CHO cytotox – counter-screen for TLR9-MyD88 inhibitors: cytotoxicity in CHO cells; shares compounds with TLR9-MyD88 inh; luminescence; inhibition, % at 4.98 µM; actives 39% (n = 680); in the data active = inhibition above about 11%
MC4R barr ag – human MC4R beta-arrestin agonism confirmation. activation, % at 8.9 µM. AID 602192. U2OS MC4R beta-arrestin recruitment, luminescence; scaled DMSO 0%, Melanotan II 100%. shares compounds with MC4R ag barr. actives 31% (n = 2,400);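 active = mean activation across replicates above the hit cutoff set in the earlier primary screen, cut at about 8% in these data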
MOR DOR agonist – activates mu-delta opioid heterodimer, MC4R agonist counter-screen; actives 5.8% (n = 2,400); activation, % at 9.2 µM; shares compounds with MC4R ag barr; U2OS PathHunter beta-arrestin, beta-gal luminescence; percent of deltorphin B response, DMSO zero;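 active = mean activation across replicates exceeds the hit threshold derived in the earlier primary screen, cut at about 18% in these data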
NOD2-RIPK2 conf – NOD2-RIPK2 interaction inhibition confirmed; shares compounds with NOD2 RIPK2 PPI; CHO cells, NOD2-RIPK2 BLA complementation, CCF4 FRET; inhibition, % at 4.98 µM; actives 70% (n = 1,200); AID 624370;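 active = mean inhibition across replicates above a set limit taken from the earlier primary screen, cut at about 21% in these data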
BLA counter-2 – counter-screen for NOD2-RIPK2 interaction inhibitors: BLA reporter; shares compounds with NOD2 RIPK2 PPI; inhibition, % at 4.98 µM; AID 624371; actives 57% (n = 1,200); CHO BLA reporter, CCF4 FRET ratio, counterscreen;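 active = mean inhibition above the low-control mean inhibition plus three low-control SD, cut at about 11% in these data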
Large screens that a line does not name were inactive (follow-up assays come after a bar, where shown). A selection: hits, their analogues and other compounds. The true share with any hit is near 2.1%.

O=c1c2cc(F)ccc2sn1-c1ccccc1	NOD2 RIPK2 PPI 48, TLR9-MyD88 inh 40 (no result: TLR4 MyD88 comp) | TLR9-MyD88 conf 36 | BLA counter-1 inactive | TLR9 CHO cytotox 97 | NOD2-RIPK2 conf 50 | BLA counter-2 12
CCC/C(C#Cc1ccc(N(C)C)cc1)=C1/c2ccccc2C(=O)N1c1ccccc1	NOD2 RIPK2 PPI 40, TLR9-MyD88 inh 29 (no result: TLR4 MyD88 comp) | TLR9-MyD88 conf 56 | BLA counter-1 57 | TLR9 CHO cytotox inactive | NOD2-RIPK2 conf 49 | BLA counter-2 60
CC(=O)Nc1ccc2c(=O)n(-c3ccccc3)sc2c1	NOD2 RIPK2 PPI 31, TLR9-MyD88 inh 28 (no result: TLR4 MyD88 comp, beta cell repl) | TLR9-MyD88 conf 25 | BLA counter-1 inactive | TLR9 CHO cytotox 92 | NOD2-RIPK2 conf 40 | BLA counter-2 11
CCCC(=O)OCCNc1cc(Sc2nc3ccccc3[nH]2)c2nonc2c1[N+](=O)[O-]	NOD2 RIPK2 PPI 75, TLR9-MyD88 inh 32 | TLR9-MyD88 conf 68 | BLA counter-1 inactive | TLR9 CHO cytotox 98 | NOD2-RIPK2 conf 92 | BLA counter-2 43
CCc1cc2c(=O)nc3n(c2s1)Cc1ccccc1/C3=C(/O)c1ccc(F)cc1	NOD2 RIPK2 PPI 23, TLR9-MyD88 inh 23 | TLR9-MyD88 conf inactive | BLA counter-1 inactive | TLR9 CHO cytotox inactive | NOD2-RIPK2 conf inactive | BLA counter-2 inactive
COC(=O)c1ccc(CNC(=O)c2ccc(NS(=O)(=O)c3ccc4[nH]c(=O)[nH]c4c3)cc2)cc1	none (no result: TLR4 MyD88 comp)
CN(C)/C=C/C(=O)c1ccn(S(=O)(=O)c2ccccc2)c1	none (no result: TLR4 MyD88 comp)
COc1cc(C(=O)NCc2ccc(S(N)(=O)=O)cc2)ccc1OCC(=O)N1CCOCC1	none (no result: TLR4 MyD88 comp)
Cc1ccc(S(=O)(=O)NCCc2cccs2)cc1	none (no result: TLR4 MyD88 comp)
Nc1c(C(=O)Nc2ccccc2F)sc2nc(-c3cccnc3)ccc12	NOD2 RIPK2 PPI 21, TLR9-MyD88 inh 38 (no result: TLR4 MyD88 comp) | TLR9-MyD88 conf 28 | BLA counter-1 inactive | TLR9 CHO cytotox inactive | NOD2-RIPK2 conf 46 | BLA counter-2 64
COc1ccc(N(CC(=O)NCc2ccc3c(c2)OCO3)S(=O)(=O)c2ccc(O)c(C(=O)O)c2)cc1	none (no result: TLR4 MyD88 comp, beta cell repl)
Cc1ccc(C2=CC(c3ccc(C)cc3)n3ncnc3N2)cc1 (centres undefined)	NOD2 RIPK2 PPI 45.9, TLR9-MyD88 inh 25.6 (no result: TLR4 MyD88 comp) | TLR9-MyD88 conf inactive | BLA counter-1 inactive | TLR9 CHO cytotox inactive | NOD2-RIPK2 conf 33.1 | BLA counter-2 34.7
CCc1cc2c(=O)nc3n(c2s1)Cc1ccccc1/C3=C(/O)c1cccc([N+](=O)[O-])c1	none
COCCn1c2nc(=O)n(-c3ccccc3)c(=O)c-2nc2ccccc21	NOD2 RIPK2 PPI 36, TLR9-MyD88 inh 23 (no result: TLR4 MyD88 comp, beta cell repl) | TLR9-MyD88 conf inactive | BLA counter-1 inactive | TLR9 CHO cytotox inactive | NOD2-RIPK2 conf 32 | BLA counter-2 32
CCOc1ccc(C2C=C(c3ccc(C)cc3)Nc3nnnn32)cc1 (centres undefined)	NOD2 RIPK2 PPI 45.0, TLR9-MyD88 inh 61.7 | TLR9-MyD88 conf inactive | BLA counter-1 inactive | TLR9 CHO cytotox inactive | NOD2-RIPK2 conf inactive | BLA counter-2 inactive
COc1ccc(OC)c(/C=C/C(=O)N2C(=O)c3cccc(N)c3C2=O)c1	NOD2 RIPK2 PPI 21, TLR9-MyD88 inh 22 | TLR9-MyD88 conf inactive | BLA counter-1 inactive | TLR9 CHO cytotox 19 | NOD2-RIPK2 conf 39 | BLA counter-2 38
COc1ccc(OC)c(CCNC(=O)CCCc2nnc3n(C)c(=O)c4sccc4n23)c1	none (no result: TLR4 MyD88 comp)
Cc1nc(N2CCOCC2)nc2c1CCC2	none
Oc1c(Cl)cc(Cl)cc1/C=N/NC(=S)NC1CC2C=CC1C2 (centres undefined)	NOD2 RIPK2 PPI 49, TLR9-MyD88 inh 24 (no result: TLR4 MyD88 comp) | TLR9-MyD88 conf 24 | BLA counter-1 inactive | TLR9 CHO cytotox 17 | NOD2-RIPK2 conf 43 | BLA counter-2 62
Cn1c2ccccc2c(=O)c2ccc(C#Cc3ccc(N)cc3)cc21	NOD2 RIPK2 PPI 54.7, TLR9-MyD88 inh 40.7 (no result: TLR4 MyD88 comp) | TLR9-MyD88 conf 32.0 | BLA counter-1 inactive | TLR9 CHO cytotox inactive | NOD2-RIPK2 conf 51.1 | BLA counter-2 59.8
COc1ccc(C2C=C(c3ccccc3)Nc3ncnn32)cc1 (centres undefined)	NOD2 RIPK2 PPI 46.0, TLR9-MyD88 inh 38.7 | TLR9-MyD88 conf inactive | BLA counter-1 inactive | TLR9 CHO cytotox inactive | NOD2-RIPK2 conf inactive | BLA counter-2 inactive
Cc1ccccc1-n1sc2cc(F)ccc2c1=O	NOD2 RIPK2 PPI 34, TLR9-MyD88 inh 36 | TLR9-MyD88 conf 21 | BLA counter-1 inactive | TLR9 CHO cytotox 100 | NOD2-RIPK2 conf 47 | BLA counter-2 19
O=C1N/C(=C/c2cccn2-c2ccc(F)cc2)C(=O)N1Cc1ccccc1	NOD2 RIPK2 PPI 75, TLR9-MyD88 inh 61, MC4R ag barr 10 | TLR9-MyD88 conf 51 | BLA counter-1 52 | TLR9 CHO cytotox inactive | MC4R barr ag inactive | MOR DOR agonist inactive | NOD2-RIPK2 conf 85 | BLA counter-2 89
Nc1cccc2c1C(=O)N(C(=O)c1cccc(S(=O)(=O)N3CCCC3)c1)C2=O	NOD2 RIPK2 PPI 22.0, TLR9-MyD88 inh 22.6 | TLR9-MyD88 conf inactive | BLA counter-1 inactive | TLR9 CHO cytotox inactive | NOD2-RIPK2 conf 28.0 | BLA counter-2 34.8
COC(=O)c1ccccc1NC(=O)c1nc(S(=O)(=O)Cc2ccccc2)ncc1Cl	none (no result: TLR4 MyD88 comp)
CCCNC(=O)C(Cc1ccc(Cl)cc1)NC(=O)c1ccc(C#N)cc1 (centres undefined)	none (no result: TLR4 MyD88 comp)
CCCCCCSc1ccc(-c2nc3cnccn3c2NC2CCCCC2)cc1	none (no result: TLR9-MyD88 inh, TLR4 MyD88 comp, beta cell repl, MC4R antag cAMP, MC4R ag barr)
Cc1cc(C(=O)OC(C)C(=O)Nc2nc(-c3ccccc3)cs2)c(C)o1 (centres undefined)	none
NC(=O)CC(NC(=O)c1cccc(Br)c1)c1ccc(NCCN2CCOCC2)c([N+](=O)[O-])c1 (centres undefined)	none (no result: NOD2 RIPK2 PPI, TLR9-MyD88 inh, TLR4 MyD88 comp, MC4R antag cAMP, MC4R ag barr)
